Experimental data: ChEMBL document CHEMBL3098119, “Exploring naphthyl-carbohydrazides as inhibitors of influenza A viruses” (Eur J Med Chem, 2014)
Calls of active or inactive are those of the source. The calls are words filed in the database; no cut-off is given here.

Legend:
Influenza A virus [1] = test: Antiviral activity against Influenza A virus (A/udorn/307/1972 H3N2) infected in MDCK cells assessed as inhibition of viral replication at 8 uM after 24 to 48 hrs by hemagglutination assay; type: functional, organism-based
Method in brief: (§1)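 MDCK cells infected with Ud virus at moi 0.001 PFU/cell. After 1 h adsorption, compound was added at 4 or 8 μM in medium containing 1% DMSO. Medium aliquots were taken at 24, 36 and 48 h and assayed for hemagglutinin (HA) titre. Infected cells without inhibitor served as the control.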

Influenza A virus [2] = test: Antiviral activity against Influenza A virus (A/udorn/307/1972 H3N2) infected in MDCK cells assessed as inhibition of viral replication at 4 to 8 uM after 24 hrs by hemagglutination assay; type: functional, organism-based; method in brief: as §1
Influenza A virus [3] = test: Antiviral activity against Influenza A virus (A/udorn/307/1972 H3N2) infected in MDCK cells assessed as reduction in viral RNA titer at 8 uM after 24 to 48 hrs by RT-qPCR analysis; type: functional, organism-based
Method in brief: (§2)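 Infection was the same: MDCK, Ud virus at moi 0.001 PFU/cell, 1 h adsorption, then compound at 4 or 8 μM in 1% DMSO medium. Supernatant was sampled at 24, 36 and 48 h. Neuraminidase-segment vRNA was reverse transcribed in duplicate (forward primer 1.25 μM, 12 h, 37 C), then amplified by probe qPCR in duplicate (primers 0.8 μM, probe 0.24 μM, 50 cycles). Results were normalized to the start of infection.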

Influenza A virus [4] = test: Antiviral activity against Influenza A virus (A/udorn/307/1972 H3N2) infected in MDCK cells assessed as reduction in viral RNA titer at 4 to 8 uM after 24 hrs by RT-qPCR analysis; type: functional, organism-based; method in brief: as §2
Influenza A virus [5] = test: Antiviral activity against Influenza A virus (A/udorn/307/1972 H3N2) infected in MDCK cells assessed as reduction in viral RNA titer at 4 uM after 36 to 48 hrs by RT-qPCR analysis; type: functional, organism-based; method in brief: as §2
Influenza A virus [6] = test: Antiviral activity against Influenza A virus (A/udorn/307/1972 H3N2) infected in MDCK cells assessed as inhibition of viral replication at 4 uM after 36 to 48 hrs by hemagglutination assay; type: functional, organism-based; method in brief: as §1
Influenza A virus [7] = test: Antiviral activity against Influenza A virus (A/udorn/307/1972 H3N2) infected in MDCK cells assessed as inhibition of viral replication at 4 uM after 36 hrs by hemagglutination assay; type: functional, organism-based; method in brief: as §1
Influenza A virus [8] = test: Antiviral activity against Influenza A virus (A/udorn/307/1972 H3N2) infected in MDCK cells assessed as reduction in viral RNA titer at 4 uM after 36 hrs by RT-qPCR analysis; type: functional, organism-based; method in brief: as §2
MDCK = test: Cytotoxicity against MDCK cells infected with Influenza A virus (A/udorn/307/1972 H3N2) at 4 uM after 24 to 48 hrs by CellTiter-Glo cell viability assay; type: cell-based, Canis lupus familiaris; conditions: dog
Method in brief: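 CellTiter-Glo ATP luminescence was measured in MDCK cells infected with Ud virus at low multiplicity, with or without 4 μM compound. Cells were lysed at several times over the 48 h infection.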

Influenza A virus [9] = test: Antiviral activity against Influenza A virus (A/udorn/307/1972 H3N2) infected in MDCK cells assessed as inhibition of viral replication at 4 to 8 uM after 24 to 48 hrs by hemagglutination assay; type: functional, organism-based; method in brief: as §1
Influenza A virus [10] = test: Antiviral activity against Influenza A virus (A/udorn/307/1972 H3N2) infected in MDCK cells assessed as reduction in viral RNA titer at 4 to 8 uM after 24 to 48 hrs by RT-qPCR analysis relative to control; type: functional; method in brief: as §2
Influenza A virus [11] = test: Antiviral activity against Influenza A virus (A/udorn/307/1972 H3N2) infected in MDCK cells assessed as reduction in viral RNA titer up to 6.5 hrs by RT-qPCR analysis; type: functional, organism-based
Influenza A virus [12] = test: Antiviral activity against Influenza A virus (A/udorn/307/1972 H3N2) infected in MDCK cells assessed as reduction in viral RNA titer at 4 uM after 48 hrs by RT-qPCR analysis; type: functional, organism-based; method in brief: as §2
Influenza A virus [13] = test: Antiviral activity against Influenza A virus (A/udorn/307/1972 H3N2) infected in MDCK cells assessed as inhibition of viral replication at 4 uM after 48 hrs by hemagglutination assay; type: functional, organism-based; method in brief: as §1

Q: With CC/C(=N\NC(=O)c1cc2ccccc2cc1O)c1ccc2c(c1)CCCC2 as the compound, how does the inhibition (Influenza A virus [1]) read?
A: The inhibition was “Active”.

Q: What about the inhibition (Influenza A virus [2]) of the same compound?
A: Its inhibition is “Active”.

Q: And the inhibition (Influenza A virus [3])?
A: Its inhibition is “Active”.

Q: What about the inhibition (Influenza A virus [4]) of the same compound?
A: Its inhibition is “Active”.

Q: What does the source list for CN(C)CCC/C(=N\NC(=O)c1cc2ccccc2cc1O)c1ccc2c(c1)CCCC2?
A: inhibition (Influenza A virus [5]): inactive; inhibition (Influenza A virus [1]): Active; inhibition (Influenza A virus [6]): inactive; inhibition (Influenza A virus [3]): Active

Q: Which results are given for O=C(N/N=C(/c1ccc2c(c1)CCCC2)C1CCCCC1)c1cc2ccccc2cc1O?
A: inhibition (Influenza A virus [7]): Active; inhibition (Influenza A virus [5]): Active; inhibition (Influenza A virus [1]): Active; inhibition (Influenza A virus [8]): Active; inhibition (Influenza A virus [6]): Active

Q: For O=C(N/N=C(\c1ccccc1)c1ccc2c(c1)CCCC2)c1cc2ccccc2cc1O, which Activity (MDCK) is on record?
A: The Activity was “Non-toxic”.

Q: And the inhibition (Influenza A virus [9])?
A: Its inhibition is “Active”.

Q: What about the “fold change (FC)” value (Influenza A virus [10]) of the same compound?
A: Its value is 1000.

Q: What about the inhibition (Influenza A virus [11]) of the same compound?
A: Its inhibition is “Active”.

Q: CC(C)/C(=N\NC(=O)c1cc2ccccc2cc1O)c1ccc2c(c1)CCCC2 was tested. Which inhibition (Influenza A virus [2]) did it give?
A: Its inhibition is “Active”.

Q: And the inhibition (Influenza A virus [4])?
A: Its inhibition is “Active”.

Q: Which inhibition (Influenza A virus [12]) does the source give for CCC/C(=N\NC(=O)c1cc2ccccc2cc1O)c1ccc2c(c1)CCCC2 here?
A: Its inhibition is “inactive”.

Q: And the inhibition (Influenza A virus [13])?
A: Its inhibition is “inactive”.

Q: And the inhibition (Influenza A virus [1])?
A: Its inhibition is “Active”.

Q: What about the inhibition (Influenza A virus [3]) of the same compound?
A: The inhibition was “Active”.

Q: What does the source list for O=C(N/N=C(\CCCCl)c1ccc2c(c1)CCCC2)c1cc2ccccc2cc1O?
A: inhibition (Influenza A virus [5]): inactive; inhibition (Influenza A virus [1]): Active; inhibition (Influenza A virus [6]): inactive; inhibition (Influenza A virus [3]): Active

Q: For O=C(N/N=C(/c1ccc2c(c1)CCCC2)C1CCCC1)c1cc2ccccc2cc1O, which inhibition (Influenza A virus [5]) is on record?
A: Its inhibition is “Active”.

Q: What about the inhibition (Influenza A virus [1]) of the same compound?
A: The inhibition was “Active”.

Q: What about the inhibition (Influenza A virus [6]) of the same compound?
A: The inhibition was “Active”.

Q: And the inhibition (Influenza A virus [3])?
A: Its inhibition is “Active”.

Q: O=C(N/N=C(/c1ccc2c(c1)CCCC2)C1CC1)c1cc2ccccc2cc1O was tested. Which inhibition (Influenza A virus [1]) did it give?
A: Its inhibition is “Active”.

Q: What about the inhibition (Influenza A virus [3]) of the same compound?
A: The inhibition was “Active”.
